The data set has as its system MS2 coat protein. As to the kind of experiment: apparent Kd, MS2 coat protein; higher = weaker binding; RNA-MaP array; FMN 200 µM where present. The method, boiled down:
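Apparent Kd: the median of filtered binding-curve fits from single clusters. Designs were transcribed on Illumina sequencing-chip clusters by stalled E. coli RNA polymerase and titrated with SNAP-549-labelled MS2 coat protein from 0.7 or 1.5 nM, doubling to 3 µM, in 100 mM Tris-HCl pH 7.5, 80 mM KCl, 4 mM MgCl2, BSA, DTT, yeast tRNA and Tween-20. Each series ran without and then with constant ligand, and green signal was normalised to red-channel RNA signal and control-cluster median Fmax.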

Setting [1] is: designed as: OFF switch for flavin mononucleotide, no ligand.
[2] abbreviates: ligand present: flavin mononucleotide, designed as: OFF switch for flavin mononucleotide.
The mark [3] stands for this setting: designed as: ON switch for flavin mononucleotide, no ligand.
The mark [4] stands for this setting: ligand present: flavin mononucleotide, designed as: ON switch for flavin mononucleotide.

On to “UUCCUCGUUGUGAGGAUAUCGUCCGUGUUUUGUUACGAGAAGGCACAUGAGGAUCACCCAUGUUUUUUGUUUUU”, for which the apparent Kd (usually the concentration giving half-maximal binding under the conditions of the assay) amounted to 39.2 nM under setting [1] and 77.7 nM under setting [2].

For “CUAAAUCAUGUAGGAUAUGCGUGGCGAAGCUAUGCAGAAGGACAUGAGGAUCACCCAUGUCUAUCCGUCUGCGUACAGACGGAA”, the “apparent Kd” value reads like this: under setting [1], 25.1 nM; under setting [2], 186 nM.

For “GUAGCAUGCAGGCAGGAUAUUCAUAUUAAAACAUGAGGAUCACCCAUGUAGGCCGAAAGGCCUUGGGAGAAGGGCCACAUGCUAC”, the “apparent Kd” value was found to be 786 nM under setting [3] and 52.6 nM under setting [4].

Regarding “GGACAUUUACAGAAGGGCAAAUUUUAUAUUGAAUAUUUAGUUCUGAUUUGCAGGAUAUGUUUUACAUGAGGAUCACCCAUGUCC”, the “apparent Kd” value was 59.9 nM under setting [3] and 27.9 nM under setting [4].

Regarding “GUGUAGUCAGGAUAUACAGAGGAAGAUAAUACAAUAUAAGUACAUGAGGAUCACCCAUGUAGAAGGGACAGUGU”, the “apparent Kd” value reads like this: under setting [1], 30.8 nM; under setting [2], 32.4 nM.

Regarding “AUCAGCUCGUCAGGAUAUACGUCAGUGCGUCAGCAGUGUGGUAAGAUCACAUGAGGAUCACCCAUGUAGAAGGGACGAGCUGAU”, the “apparent Kd” value reads like this: under setting [1], 161 nM; under setting [2], 621 nM.

“AUAUUAUAGAUCCAUUUAUUCAACAUGAGGAUCACCCAUGUGCAGGAUAUCGUGUGUUUUAUAAACGAGAAGGGCAAAUUCAUU”: the “apparent Kd” value stood at 31.9 nM under setting [1] and 96.7 nM under setting [2].

Take “GGCGAACAGGCUAACAUGAGGAUCACCCAUGUGGACUCAUGGUAGGAUAUGCUGUACAAAGUACAGCAGAAGGGCCGGUGAGCC”: the “apparent Kd” value is, setting by setting: under setting [3], 139 nM; under setting [4], 376 nM.

Regarding “AGUUUGUGAGGAUAUCCAAUAUAUGACAUGAGGAUCACCCAUGUUUCCACUCGUACCUCCGGAGAAGGCACUGCGU”, the “apparent Kd” value under setting [1] was 30.7 nM and the “apparent Kd” value under setting [2] amounted to 26.9 nM.

On to “CCACCCUGAGGAUAUCCACCCUGAUACAUGAGGAUCACCCAUGUUAAUGCCUGAGUUCCCGGAGAAGGCAGAUUCC”, for which the “apparent Kd” value reads like this: under setting [1], 40.5 nM; under setting [2], 34.7 nM.

As for “UGGUACAUGGGAGGAUAUGGGUUGAUAACAUGAGGAUCACCCAUGUUAAUGCCGAAAGGCAAGAACUAGAAGGCCCAUGUACCU”, the “apparent Kd” value is, setting by setting: under setting [3], 410 nM; under setting [4], 30.2 nM.

Regarding “UGCUGGGAGUCAGGAUAUACGUGGUAUGCUGAGCACAUGAGGAUCACCCAUGUAGAAGGGAUUCCGCGGUGAGAUUCCGAAACA”, the “apparent Kd” value is, setting by setting: under setting [1], 6.03 nM; under setting [2], 6.62 nM.

For the sequence “UUCGUGCAGCUUUGCUGUACGCGUACAUGAGGAUCACCCAUGUAGGAUAUGGUACGCUUUGCGUGCUAGAAGGAUAUGGAGAGC”, the “apparent Kd” value by setting is: under setting [1], 15.7 nM; under setting [2], 16.3 nM.

As to “GGAUAGGACAGAGGAUAUACGUGCUAGAGAUACUGGCAAAAUUUCCUCACAUGAGGAUCACCCAUGUAGAAGGCUGUCCUAUCG”, the “apparent Kd” value under setting [1] was 16.6 nM and the “apparent Kd” value under setting [2] came to 374 nM.

As to “GUACUAAAGCUUUGCUUUAGUCGUACAUGAGGAUCACCCAUGUAGGAUAUGGUAGGCUUUGCUUACUAGAAGGAUAGAGUGAUC”, the “apparent Kd” value under setting [1] worked out at 110 nM and the “apparent Kd” value under setting [2] came to 36.1 nM.

For “ACAUGAGGAUCACCCAUGUGAAAGAAAUGGCUGACUUUGAGCUAGGAUAUUUGUGCAUAUCAAACGAAGAAGGAGCAUUACUGG”, the “apparent Kd” value runs as follows: under setting [1], 22.2 nM; under setting [2], 21 nM.

“AGGAGGAAUGUAGGAUAUAUAUAUAUAUAUAGGCAAAGCGUAUAUAUAUAUAUAGAAGGACAUGAGGAUCACCCAUGUUUCCCU”: the “apparent Kd” value was found to be 9.27 nM under setting [1] and 8.99 nM under setting [2].

In the case of “GGUUCCUUCACAGGAUAUGCUAUCCUUUGGGUAGCAGAAGGGUGAUACAUGAGGAUCACCCAUGUGGAGCCAGGGCGUGAGCCC”, the “apparent Kd” value under setting [3] was determined as 1260 nM and the “apparent Kd” value under setting [4] was 428 nM.

In the case of “AGUUACAUGUAAGGAUAUACUAGCGAUAAGCUAGUAGAAGGUACUGUCUAUUGUAUCACUAUUAUACAUGAGGAUCACCCAUGU”, the “apparent Kd” value runs as follows: under setting [3], 7.56 nM; under setting [4], 6.36 nM.

“CGGUCACAUGAGGAUCACCCAUGUACCUACGCGAUGAAGUCGCAGGAUAUCCAUUACUUUACGUAGGAGAAGGGUGACGCUCGC”: the “apparent Kd” value under setting [3] was 51.1 nM and the “apparent Kd” value under setting [4] worked out at 34 nM.

Take “GCACUUAAGUUAGGAUAUGGAUCGGAAAACGAUCCAGAAGGAAUAUGGGAACAUGAGGAUCACCCAUGUUCCACAAACAAGUGC”: the “apparent Kd” value turned out to be 55.4 nM under setting [3] and 29 nM under setting [4].

Take “GUGGACGUCGUAGGAUAUGUAGGAUAUUCCUACAUGAGGAUCACCCAUGUUUACAUGGAAGAAGGACAGAAGGACGAUGUCCAG”: the “apparent Kd” value stood at 992 nM under setting [3] and 16.2 nM under setting [4].

For “AGUGUCAUCGAGAAGGCCUCAACAUGAGGAUCACCCAUGUUGCAAAAUGGGAGGAUAUCGCGCGUUAAAAAACGUUUCGUAGCA”, the “apparent Kd” value runs as follows: under setting [3], 38.3 nM; under setting [4], 17.5 nM.

In the case of “UAUAUAUAGUAAGGAUAUGUAUUAAUUUAAUAAACAGAAGGUACUGACAUGAGGAUCACCCAUGUUUUAGUGUGGGCAUGUAGA”, the “apparent Kd” value was found to be 98 nM under setting [1] and 140 nM under setting [2].

Regarding “UACCACCGCACGGACACGCCGAGUCAGGAUAUACAUGAGGAUCACCCAUGUGAAGGCCGGCUCGUGUAGAAGGGACAGGCGUUG”, the “apparent Kd” value is, setting by setting: under setting [1], 5.43 nM; under setting [2], 6.72 nM.

Consider “AAGUGUGGAUGAGGAUAUCAGCUGUAACUGACGUCGACAUGAGGAUCACCCAUGUUGCUAUAGGGUGAGAAGGCAUUUGCGCAA”, for which the “apparent Kd” value is 585 nM under setting [3] and 75.1 nM under setting [4].

Take “ACAUACAUUCGAGGAUAUCGGUGAUAACUCAAACGAGAAGGCGAUUUAAAACAUAAUGCUGUAGACAUGAGGAUCACCCAUGUA”: the “apparent Kd” value by setting is: under setting [3], 497 nM; under setting [4], 137 nM.

Consider “GUCGGAAACGACAAGUAGCAAUCGGAGGAUAUUCAUGAAAACAUGAGGAUCACCCAUGUAAAUUGGGAGAAGGCCGAUUGCUAC”, for which the “apparent Kd” value is 91.6 nM under setting [3] and 8.48 nM under setting [4].

For “UCCGCUCGAGGAUAUACAUGAGGAUCACCCAUGUUUCCCUGUUGCUUGGCCUCAGGAUGUAGAAGGCGACGCUA”, the “apparent Kd” value is, setting by setting: under setting [1], 17.6 nM; under setting [2], 19.8 nM.

Take “GCUAGUGCAGGAUAUGCGUGGGAUGUUAUCCAUUUUCAUCUACAUGAGGAUCACCCAUGUAGAAGGGCACCCUU”: the “apparent Kd” value is, setting by setting: under setting [1], 29.3 nM; under setting [2], 110 nM.

Regarding “AUCAGCUCGUCAGGAUAUACGUCACUGCGUCAGCAGUGUGGUAAGAUCACAUGAGGAUCACCCAUGUAGAAGGCACGAGCUGAU”, the “apparent Kd” value came to 8.44 nM under setting [1] and 9.04 nM under setting [2].

Take “UGUCGGAGCAGAGGAUAUUACAUGAGGAUCACCCAUGUAUGAACCUAUAGCUGGAAACAGCAAUGUAAGAAGGCUGCUCCGACA”: the “apparent Kd” value by setting is: under setting [1], 23.5 nM; under setting [2], 338 nM.

For “AUCGGUCCGUAGAAGGGUGACAUGAGGAUCACCCAUGUGCCGUGUGCAUUUAUGCAUCCACGGCCACAGGAUAUACGGAGUUGA”, the “apparent Kd” value under setting [3] was 34.9 nM and the “apparent Kd” value under setting [4] is 25.4 nM.

For “CGGCACCAAGGAUAUACAUGAGGAUCACCCAUGUUUUUUGGGCCCUAAAGAUCUACGUGUAGAAGGUGGGUCGA”, the “apparent Kd” value by setting is: under setting [1], 58.8 nM; under setting [2], 59.6 nM.

For “CUAGCUAUCGGAGGAUAUUCAUAGCCGAAAGGCACAUGAGGAUCACCCAUGUGCGGAAACGCUUGGGAGAAGGCCGAUAGCUAG”, the “apparent Kd” value under setting [3] worked out at 25.7 nM and the “apparent Kd” value under setting [4] came out at 15.2 nM.

In the case of “UGUCGGAGCAGAGGAUAUUACAUGAGGAUCACCCAUGUAUGAACCAAUAGCUGGAAACAGCAAUGGAAGAAGGCUGCUCCGACA”, the “apparent Kd” value reads like this: under setting [1], 4.99 nM; under setting [2], 5.37 nM.

For the origin of these results see the EternaBench riboswitch data.
